From ChEMBL document CHEMBL1128463, “Design, synthesis, and antiviral activity of certain 2,5,6-trihalo-1-(beta-D-ribofuranosyl)benzimidazoles” (J Med Chem, 1995)

Key:
HFF = assay: Compound was evaluated for the visual cytotoxicity scored on HFF cells at time of HCMV plaque enumeration; format: functional, cell-based; conditions: Homo sapiens
Summary of the method: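 Stationary HFF cells not affected by virus in the HCMV plaque assay, inspected microscopically for cytotoxicity when plaques were counted (after 7–10 days at 37 °C). Reported as IC50.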

Human betaherpesvirus 5 [1] = assay: Compound was evaluated for the antiviral activity against HCMV determined by using Plaque assay; format: functional, organism-based
Summary of the method: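 Towne strain HCMV (plaque-purified P0) on HFF monolayers, about 100 PFU/cm², 2 h adsorption at 37 °C. Compounds added in growth medium, four to eight concentrations, duplicate wells. Incubated 7–10 days at 37 °C, then crystal violet stain and microscopic plaque count. Percent plaque reduction versus no-drug wells, regressed on log concentration to give IC50.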

KB = assay: Compound was evaluated for the inhibition of KB cell growth determined in quadruplicate assay; format: functional, cell-based; conditions: Homo sapiens
Summary of the method: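 KB cells at 3000–5000/well, compound added in quadruplicate at six to eight concentrations, 48 h at 37 °C (about two population doublings). Cells fixed with ethanol, stained with crystal violet, eluted dye read at 570 nm. IC50 from regression of percent inhibition on log concentration.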

Human alphaherpesvirus 1 = assay: Compound was evaluated for the antiviral activity against HSV-1 determined by using ELISA method; format: functional, organism-based
Summary of the method: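 HSV-1 (KOS strain in most experiments) at 100 PFU/well on BSC-1 cells (10 000/well), drug in quadruplicate, 3–5 days at 37 °C. Wells blocked, probed with HRP-conjugated rabbit anti-HSV-1 antibody, developed with tetramethylbenzidine and read at 450 and 570 nm. Percent absorbance reduction versus virus-only wells; IC50 from regression on log concentration.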

Human betaherpesvirus 5 [2] = assay: Compound was evaluated for the antiviral activity against HCMV determined by using Yield reduction assay; format: functional
Summary of the method: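 HFF cells at 12 500 cells/well, infected with Towne HCMV at MOI 0.5–1 PFU/cell. Compounds added after adsorption, 1:3 serial dilutions spanning about 1000-fold (e.g. 100–0.14 μM), in duplicate. 7 days at 37 °C, one freeze-thaw, then progeny titred by plaque count on fresh HFF plates. Reported as IC90.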

Compound	IC50 (HFF)	IC50 (Human betaherpesvirus 5 [1])	IC50 (KB)	IC50 (Human alphaherpesvirus 1)	IC90 (Human betaherpesvirus 5 [2])
Clc1cc2nc(Br)[nH]c2cc1Cl	21 µM	12 µM	56 µM		
Clc1nc2cc(Cl)c(Cl)cc2[nH]1	24 µM	6.4 µM	19 µM	51 µM	
OC[C@H]1O[C@H](n2c(Br)nc3cc(Cl)c(Cl)cc32)[C@@H](O)[C@H]1O	118 µM	0.7 µM	> 100 µM	130 µM	0.2 µM
CC(=O)OC[C@H]1O[C@@H](n2c(Br)nc3cc(Cl)c(Cl)cc32)[C@H](OC(C)=O)[C@@H]1OC(C)=O	100 µM	1.5 µM	25 µM	> 100 µM	0.2 µM
CC(=O)OC[C@H]1O[C@@H](n2c(Cl)nc3cc(Cl)c(Cl)cc32)[C@H](OC(C)=O)[C@@H]1OC(C)=O	100 µM	2 µM	> 100 µM		0.2 µM
OC[C@H]1O[C@@H](n2c(Cl)nc3cc(Cl)c(Cl)cc32)[C@H](O)[C@@H]1O	238 µM	2.9 µM	210 µM	102 µM	1.4 µM
Nc1nc2cc(Cl)c(Cl)cc2n1C1O[C@H](CO)[C@@H](O)[C@H]1O (some centres not stated)	32 µM	40 µM	40 µM	50 µM	8 µM
OC[C@H]1OC(n2c(I)nc3cc(Cl)c(Cl)cc32)[C@H](O)[C@@H]1O (some centres not stated)	118 µM	30 µM	23 µM	21 µM	26 µM
OC[C@H]1OC(n2c(O)nc3cc(Cl)c(Cl)cc32)[C@H](O)[C@@H]1O (some centres not stated)	100 µM	> 100 µM			
O=[N+]([O-])c1c(Cl)c(Cl)cc2c1nc(O)n2C1O[C@H](CO)[C@@H](O)[C@H]1O (some centres not stated)	100 µM	> 100 µM		> 100 µM	
Nc1nc2cc(Cl)c(Cl)cc2[nH]1	100 µM	100 µM	> 100 µM	> 100 µM	
OC[C@H]1O[C@@H](n2cnc3cc(Cl)c(Cl)cc32)[C@H](O)[C@@H]1O [DICHLORORIBOBENZIMIDAZOLE]	24 µM		36 µM		19 µM
O=C(O)P(=O)(O)O [FOSCARNET SODIUM]	> 100 µM				
Nc1nc2c(ncn2COC(CO)CO)c(=O)[nH]1 [GANCICLOVIR]	> 100 µM		> 100 µM		1.6 µM
